ERa SRC1 pot: enhances coactivator binding to human estrogen receptor alpha; P03372; TR-FRET ERalpha-LBD/SRC-Cy5 coactivator binding, 2 h; 100 = basal binding, no effect; coactivator binding (% of control), % at 25.6 µM; hit rate 1.3% among 86,000; in the data active = activity above about 200%;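 note: binding measured in presence of low estradiol as agonist stimulus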
ERb SRC1 inh: blocks coactivator binding to human estrogen receptor beta. TR-FRET ER-beta LBD / SRC1-Cy5 peptide binding; receptor agonist-loaded with 1 µM estradiol. Q92731. inhibition, % at 25.6 µM. hit rate 1.3% among 86,000;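 active = compounds whose percent inhibition of the receptor-coactivator binding signal exceeds about 50% in the single-dose screen, limit read from the data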
Target sequence (Q92731 whole entry, looked up, the tested form may be a part): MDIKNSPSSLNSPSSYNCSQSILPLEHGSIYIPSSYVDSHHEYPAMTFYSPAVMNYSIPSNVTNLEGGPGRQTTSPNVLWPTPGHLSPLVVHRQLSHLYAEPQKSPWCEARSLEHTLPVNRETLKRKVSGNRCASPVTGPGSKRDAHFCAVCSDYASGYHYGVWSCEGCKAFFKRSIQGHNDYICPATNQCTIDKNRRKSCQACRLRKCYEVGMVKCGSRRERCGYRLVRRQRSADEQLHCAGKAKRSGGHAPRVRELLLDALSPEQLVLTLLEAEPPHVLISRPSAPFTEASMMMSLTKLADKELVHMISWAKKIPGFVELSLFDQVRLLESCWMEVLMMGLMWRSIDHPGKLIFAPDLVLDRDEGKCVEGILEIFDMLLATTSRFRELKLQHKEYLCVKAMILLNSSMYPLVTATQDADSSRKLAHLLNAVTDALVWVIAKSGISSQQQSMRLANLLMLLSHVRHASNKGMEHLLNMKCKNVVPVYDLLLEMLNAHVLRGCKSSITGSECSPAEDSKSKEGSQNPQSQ
ERa SRC1 inh: blocks coactivator binding to human estrogen receptor alpha | hit rate 1.7% among 86,000 | P03372 | AID 629 | inhibition, % at 25.6 µM | TR-FRET ER-alpha LBD / SRC-1 peptide, estradiol-bound; in the data active = inhibition above about 50%
BAP1 inh: blocks human BAP1 ubiquitin-AMC hydrolysis; recombinant BAP1, Ub-AMC hydrolysis fluorescence kinetic; active compounds read low; calls only at 20 µM; hit rate 0.48% among 72,000;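 active = activity remaining at or below 50% of control, provided the compound also passes the data quality filters; inactive = the rest, including low values that fail the filters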
SF-1 act: activators of human nuclear receptor SF-1; Q13285; CHO-K1 Gal4-SF-1 LBD luciferase reporter; % increase over DMSO SF-1-specific signal; activation, % at 10 µM; hit rate 1.9% among 65,000; AID 522;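 active = activation above the mean activation of all tested compounds plus 3 SD, cut at about 50% in these data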
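System: CHO-K1 cells with Gal4–hSF-1 LBD chimera plus Gal4-driven luciferase; quantity: 4,000 CHO-K1 cells per well; compound: one dose, 10 µM compound, 1% DMSO; times: 20 h compound treatment, 37 °C; measured by: SteadyLite luciferase luminescence; read-out: percent activation versus DMSO; benchmarks: DMSO and mock-transfected background; replicates: one test per compound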
RORA act: activates the human nuclear receptor RORA | activation, % at 10 µM | P35398 | CHO-K1 Gal4-RORA LBD luciferase reporter, luminescence; percent increase over mock-subtracted basal signal | hit rate 1.5% among 65,000;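 active = activation above the mean of all tested compounds plus 3 SD, cut at about 49% in these data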
Each line names hits and unclear results; the compound was inactive in the other large screens; [ ] = dose if it differs, or a comment. Shown are actives, neighbours in structure and some others; about 5.1% of the full set was active somewhere.

Cc1nc(SCC(=O)NCCc2ccccc2)c2oc3ccccc3c2n1	ERa SRC1 pot 264[fluorescence artefact?] (no result: BAP1 inh, SF-1 act, RORA act)
COc1ccc(OC)c(N)c1	ERb SRC1 inh 63[fluorescence artefact?], ERa SRC1 inh 91[fluorescence artefact?]
CCOC(=O)c1c(NC(=O)c2cccc(OC)c2)sc(C)c1C	none (no result: ERa SRC1 pot, ERb SRC1 inh, ERa SRC1 inh, SF-1 act, RORA act)
Cn1c(NC(=O)CCc2ccccc2)cc(=O)n(C)c1=O	SF-1 act 56, RORA act 60
O=C(Cn1cnc2ccccc2c1=O)Nc1ccc2c(c1)OCCO2	SF-1 act 59
Cc1cc(C)cc(-n2nnc(C(=O)NCc3ccccc3)c2N)c1	none
CC(=O)C1=C(O)C(=O)N(CC2CCCO2)C1c1ccccc1 (configuration not stated)	none (no result: ERa SRC1 pot, ERb SRC1 inh, ERa SRC1 inh, SF-1 act, RORA act)
O=C(Cc1cccs1)Nc1nc2ccccc2s1	RORA act 58
O=C1CC(c2ccc(F)cc2)Cc2nc(NCC3CCCO3)ncc21 (configuration not stated)	ERa SRC1 inh 59.8 (no result: BAP1 inh, SF-1 act, RORA act)
Cc1nc(SCC(=O)Nc2ccccc2)c2oc3ccccc3c2n1	ERa SRC1 pot 552[fluorescence artefact?], ERb SRC1 inh 53[fluorescence artefact?], ERa SRC1 inh 55[fluorescence artefact?] (not shown: BAP1 inh)
CC(C)CC(C(=O)Nc1ccccc1C(F)(F)F)N1C(=O)c2ccccc2C1=O (configuration not stated)	none (no result: ERa SRC1 pot, ERb SRC1 inh, ERa SRC1 inh, SF-1 act, RORA act)
Cc1ccc(C2=N/C(=C\N3CCCCC3)C(=O)O2)cc1	none (no result: BAP1 inh, SF-1 act, RORA act)
COC(=O)c1ccccc1NC(=O)CCNC(=O)Cn1cnc2ccccc2c1=O	none
CCCn1c(=NC(C)=O)c(C#N)cc2c(=O)n3cccc(C)c3nc21	ERa SRC1 inh 53.7[fluorescence artefact?]
O=C1COc2ccc(C(=O)COC(=O)c3ccc4ccccc4n3)cc2N1	none
CCc1nnc2sc(-c3ccc(NC(=O)c4ccc5c(c4)OCCO5)cc3)nn12	ERa SRC1 pot 326 (not shown: BAP1 inh)
CCOc1ncccc1C(=O)OCC(=O)c1cc(C)n(Cc2ccco2)c1C	SF-1 act 57, RORA act 91
Cc1ccc(C)c(N2C(=O)c3ccc(Oc4cccc(N)c4)cc3C2=O)c1	none (no result: ERa SRC1 pot, ERb SRC1 inh, ERa SRC1 inh, SF-1 act, RORA act)
CC12CC3CC(C)(C1)CC(C(=O)Nc1nn[nH]n1)(C3)C2	ERa SRC1 pot 226
Cc1csc2nc(CNC(=O)c3ccco3)cn12	SF-1 act 51.8
Cc1csc2nc(CSc3nc4ccccc4o3)c(Br)n12	SF-1 act 61
CC(C)Cn1c(CN2C(=O)c3ccccc3C2=O)nc2ccccc2c1=O	ERa SRC1 pot 370[fluorescence artefact?]
CCc1ccc(NC(=O)c2noc3c2CCCCC3)cc1	SF-1 act 67, RORA act 67
CCc1nc(SCC(=O)c2cccs2)c2oc3ccccc3c2n1	ERa SRC1 pot 224 (no result: BAP1 inh, SF-1 act, RORA act)
Cc1cc(C)c(C#N)c(SCC(=O)Nc2nnc(-c3ccccc3)s2)n1	ERa SRC1 pot 208[fluorescence artefact?]
N=C1C(c2nc3ccccc3[nH]2)=C(O)CN1c1ccc(CC(=O)O)cc1	ERb SRC1 inh 58 (no result: BAP1 inh, SF-1 act, RORA act)
Cc1nc2ccc(-c3nc4ccccc4o3)cc2[nH]1	none (no result: BAP1 inh, SF-1 act, RORA act)
N#Cc1nc(-c2ccc(OCc3ccccc3)cc2)oc1NCc1cccnc1	none (not shown: BAP1 inh)
O=C(Nc1ccc(NC(=O)c2ccco2)nc1)c1ccccn1	SF-1 act 51.5 (no result: BAP1 inh)
CC(=O)Nc1nc2ccc(-c3nc4ccccc4o3)cc2s1	RORA act 69 (no result: ERa SRC1 pot, ERb SRC1 inh, ERa SRC1 inh)
Cc1ccc2nc(SCC(=O)c3ccc(Cl)cc3)[nH]c2c1	none (no result: ERa SRC1 pot, ERb SRC1 inh, ERa SRC1 inh, SF-1 act, RORA act)
COc1ccc(C2(CC(N)=O)CCOC(C)(C)C2)cc1 (configuration not stated)	none (no result: ERa SRC1 pot, ERb SRC1 inh, ERa SRC1 inh, SF-1 act, RORA act)
COc1ccc(N=C2NC(=O)S/C2=C\c2ccc(N(C)C)cc2)cc1	ERb SRC1 inh 52, ERa SRC1 inh 54 (no result: BAP1 inh, SF-1 act, RORA act)
Cc1ccc(NC(=O)c2noc3c2CCCCC3)cc1C	none
CC(=O)Nc1ccc(N=Cc2ccc(C=Nc3ccc(NC(C)=O)cc3)cc2)cc1	none (no result: ERa SRC1 pot, ERb SRC1 inh, ERa SRC1 inh, SF-1 act, RORA act)
Cc1c(C(=O)O)sc(=S)n1C	none (no result: ERa SRC1 pot, ERb SRC1 inh, ERa SRC1 inh, SF-1 act, RORA act)
Cn1c(CSc2nc3ccccc3s2)n[nH]c1=S	none
O=C(CSc1nnc(-c2ccco2)n1Cc1ccccc1)NC(=O)NCc1ccccc1	none

High-throughput results as filed in PubChem BioAssay.
